Xi reactivation = X-chromosome reactivation activator; XiGFP mouse fibroblasts, % GFP-positive cells imaging, 3 d; cells co-treated with 5-aza-dC sensitizer; scaled so ellipticine positive control = 100%; activation, % at 7.58 µM; 360,000 compounds, 0.055% hits;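 active = mean normalized replicate activation at least 10% and every replicate at or above 10%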;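 note: 0% = median of on-plate neutral control wells and 100% = ellipticine 6 µM median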
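Schedule: 3 d treatment, 15 min room-temperature fixation; system: 68-5-11 XiGFP fibroblast line; buffer or medium: DMEM plus 5-aza-dC sensitizer; control set: ellipticine 6 µM positive control; compound: one concentration, pinned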
INS-1E GSIS act = GLuc luminescence reporter in INS-1E cells, primary screen for activators of glucose-dependent secretion of insulin | INS-1E GLuc reporter insulin secretion, 2-3 h | activation, % at 16.6 µM | 370,000 compounds, 0.61% hits | AID 743287;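 active = lowest replicate activation of at least 40%, so every replicate reaches that level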;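 note: 0% = median of neutral control wells and 100% = median of IBMX positive control wells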
GAA850 FXN act = activators of GAA850 frataxin (FXN) promoter | HEK293 lucGAA850 FXN promoter luciferase reporter, 24 h; percent of 10 µM SAHA response | activation, % at 6 µM | 360,000 compounds, 0.56% hits | AID 540364;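 active = activation above the average of all compounds screened plus 3 SD, cutoff fixed separately per campaign, cut at about 7.5% in these data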;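 note: 0% = DMSO wells and 100% = 10 µM SAHA wells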
CaV13 ICDI inh = Primary screen for inhibitors of IQ motif and Ca2+-dependent inactivation inhibitor domain binding in CACNA1D, Förster resonance energy transfer in living cells, …. HEK cells, CFP/YFP FRET ICDI-IQ, plate reader, 10 min; percent FRET-ratio fall versus neutral wells. inhibition, % at 12.3 µM. 340,000 compounds, 0.098% hits;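 active = mean replicate inhibition of at least 30% and at least 1% of replicates passing that level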;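 note: 0% = median of the neutral control wells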
The depositor's hits bear a star; nt = no result shown; + = active, no number. The list is not random: actives were taken first. Their share in the collection is about 1%.

SMILES	Xi reactivation	INS-1E GSIS act	GAA850 FXN act	CaV13 ICDI inh
CN(Cc1ccccc1)C(=O)c1ccccc1C(=O)OCC(=O)N(Cc1ccccc1)C(C)(C)C	0	-67	-7	-5
COc1ccc(OC)c(C(=O)c2ccc([N+](=O)[O-])cc2)c1	0	58*	-1	-5
O=C(C[C@H]1CC[C@@H]2[C@H](COC[C@H](O)CN2Cc2cc(F)cc(F)c2)O1)NC1CCC1	0	13	nt	nt
O=C(CCCC(=O)c1ccccc1)NCc1ccccc1	0	40*	0	-20
CC(C)(C)n1cnc2cc(NC(=O)c3ccc(Cl)cc3)ccc21	0	-18	4	-5
CC[n+]1c(/C=C/c2c[nH]c3ccccc23)ccc2cc(C)ccc21	103*	-79	nt	-194
CC(=NNc1nc2ccccc2o1)c1cc2ccccc2cn1	73*	0	2	-10
COCCNC(=S)N/N=C/c1ccc(-c2ccc([N+](=O)[O-])cc2)o1	2	-33	-1	+
Cn1c(=O)c2c(nc3n2CCCN3CCc2ccccc2)n(C)c1=O	0	48*	0	-4
CCCc1cc(=O)[nH]c2nnc(SCC(=O)N3CC(C)OC(C)C3)n12 (configuration not stated)	0	55*	0	-5
Cc1ccc(NC(=S)c2ccc3ccccc3n2)c(C)c1	0	57*	5	-7
COC(=O)C1=C(C)N(Cc2cccc(C(F)(F)F)c2)C(=NCc2ccccc2C(F)(F)F)NC1c1cccc(F)c1 (configuration not stated)	0	166*	nt	nt
O=C([C@H]1[C@H](CO)[C@H]2Cn3c(ccc(-c4ccncc4)c3=O)[C@H]2N1CCC(F)(F)F)N1CCOCC1	0	-5	nt	nt
COc1cc(C(=O)C(=O)c2ccc(OC)c(OC)c2)ccc1O	0	45*	0	-6
O=C(C#Cc1cccc([N+](=O)[O-])c1)c1ccccc1	nt	nt	0	nt
COc1ccc(S(=O)(=O)N(C)c2ccc(C(=O)N3CCCC3)cc2)cc1OC	0	43*	1	-2
CCOC(=O)c1sc2nc(-c3ccccc3)ccc2c1N	0	76*	2	-7
S=C1NC[C@H](c2ccccc2)N1CCCCC1CCCCC1	0	11	1	-7
CNC[C@@H]1OCCCC[C@@H](C)Oc2ccc(N)cc2C(=O)N([C@@H](C)CO)C[C@H]1C	0	16	nt	nt
C[C@@H]1CN([C@H](C)CO)C(=O)c2cc(-c3ccccc3F)cnc2O[C@@H]1CN(C)Cc1cccc(C(=O)O)c1	0	1	nt	nt
COc1cc(C(F)(F)F)c(C(=O)NCc2cccc(Cl)c2)cn1	0	48*	0	-5
N#Cc1sc2nc3c(c(-c4cccnc4)c2c1N)CCC3	nt	46*	-1	nt
CC(=O)C1=C(S(=O)(=O)c2ccc(C)cc2)CS(=O)(=O)C1	0	124*	4	-4
O=C(COc1ccccc1-c1ccccc1)NCc1ccco1	0	0	4	-5
COc1ccc(CCN2C(=O)CN(Cc3ccccc3)CC2=O)cc1OC	0	nt	1	-1
SMILES	Xi reactivation	INS-1E GSIS act	GAA850 FXN act	CaV13 ICDI inh
CCOC(=O)C1=C(COC(=O)/C=C/c2ccc(Cl)cc2)NC(=O)NC1C (configuration not stated)	1	37	1	nt
CCc1nnc(NC(=O)CSc2nc3cc4c(cc3cc2CC)OCCO4)s1	nt	49*	1	nt
Cc1cc(C(=O)Nc2cccc3c2O[C@@H](CN(C)Cc2ccc(Oc4ccccc4)cc2)[C@H](C)CN([C@H](C)CO)C3=O)n(C)n1	0	6	nt	nt
CO[C@H]1CN(C)C(=O)c2cc(NC(=O)CC(F)(F)F)ccc2OC[C@@H](C)NC[C@@H]1C	0	-1	nt	nt
On1ccccc1=S	0	87*	-15	-5
CN1c2ccc(C3=CCCCC3)cc2[C@@H]2[C@@H](CCN2C(=O)NC2CCCC2)[C@H]1CO	0	-4	nt	nt
CC(=O)NC[C@@H]1[C@@H](c2ccc(-c3cccc(F)c3)cc2)[C@@H](CO)N1C(C)=O	0	-3	nt	nt
N#Cc1cccc(-c2ccc3c(c2)[C@@H]2[C@@H](CCN2C(=O)C2CCCCC2)[C@H](CO)N3)c1	0	16	nt	nt
CCc1ccc(OCC(=O)Nc2ccc(-c3nc4ccccc4o3)c(O)c2)cc1	nt	nt	0	-7
O=C(c1ccco1)N1CCN(C2CN(Cc3ccc([N+](=O)[O-])cc3)S(=O)(=O)C2)CC1 (configuration not stated)	1	23	0	-4
N#CCc1nn2c(-c3ccccc3)ccnc2c1C#N	0	46*	0	-20
NC(=O)C1CCN(C(=O)CCNS(=O)(=O)c2ccccc2F)CC1	0	48*	1	-7
COc1ccc(/C(C)=N/Nc2nc3ccccc3n3cnnc23)cc1OC	0	44*	nt	-2
CCn1c(=NC(=O)CSC(C)=O)sc2cc(OC)ccc21	0	-27	0	40*
COCC(=O)Nc1ccc2c(c1)C(=O)N(C)[C@H]1CC[C@@H](CC(=O)NCc3ccccc3F)O[C@@H]1CO2	0	1	nt	nt
COC(=O)C1=C(C)N(Cc2ccccc2C(F)(F)F)C(=NCc2ccc(C(F)(F)F)cc2)NC1c1ccc(Cl)cc1 (configuration not stated)	0	-23	nt	-2
CO[C@@H]1CN(C)C(=O)c2cc(NC(=O)c3cnccn3)ccc2OC[C@@H](C)NC[C@H]1C	0	10	nt	nt
COc1ccc(-c2ccc(=O)n(CC(=O)NC3CCc4ccccc43)n2)cc1OC (configuration not stated)	0	47*	3	-4
COCCCn1c(=N)c(C(=O)NC2CCCCC2)cc2c(=O)n3ccccc3nc21	nt	nt	1	43*
CC(=O)N1[C@H](CO)[C@@H]2c3ccccc3N(C(=O)c3ccccc3)C[C@@H]21	0	1	nt	nt
Cc1ccc2c(COC(=O)c3ccccc3Br)cc(=O)oc2c1	0	14	4	-7
S=c1[nH]nc(C2CCCCC2)n1/N=C/c1ccncc1	0	41	-10	-4
COc1ccc2nc(C)cc(NCc3ccc(F)cc3)c2c1	97*	0	-4	-10
COc1ccc(C2=Nn3c(nnc3-c3ccncc3)SC2)cc1OC	nt	85*	7	-3
Cc1noc(C)c1NC(=O)N(C)C[C@@H]1Oc2ccc(NC(=O)Nc3ccc4c(c3)OCO4)cc2C(=O)N([C@@H](C)CO)C[C@H]1C	0	-2	nt	nt
SMILES	Xi reactivation	INS-1E GSIS act	GAA850 FXN act	CaV13 ICDI inh
CN(C)CC(=O)N[C@H]1CC[C@H](CCn2cc(C3CCCC3)nn2)O[C@H]1CO	0	-10	nt	nt
COc1ccc(C)cc1NS(=O)(=O)c1ccc(Cl)nc1	0	15	0	-4
CCc1nnc(NC(=O)CSc2ncnc3scc(-c4ccc(C)cc4)c23)s1	nt	nt	1	-7
CCNC(=O)C1(C)CCCN1Cc1cccc(C(F)(F)F)c1 (configuration not stated)	0	44*	2	-4
C=CCOc1ccc2c(c1)CCC1C2CCC2(C)C(O)C(O)CC12 (configuration not stated)	0	47*	1	-10
CCOC(=O)c1c(NC(=O)C2C3CCC(O3)C2C(=O)O)sc(C)c1-c1ccc(C)cc1 (configuration not stated)	nt	-16	-1	-1

Screening data deposited in PubChem by several laboratories.
